ChEMBL document CHEMBL1949639, “New losartan-hydrocaffeic acid hybrids as antihypertensive-antioxidant dual drugs: Ester, amide and amine linkers” (2012)

Tests used:
[1] = Antioxidant activity assessed as trolox equivalent of ABTS radical scavenging activity relative to control; format: functional
Summary of the method: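 Metmyoglobin/H2O2 oxidation of ABTS to its radical, read as absorbance at 600 nm in 96-well format. Samples taken from K2CO3-solubilised stocks diluted in PBS. Activity expressed as TEAC: the concentration (mM) giving the same percentage change in ABTS radical absorbance as 1 mM Trolox.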

[2] = Antihypertensive activity against angiotensin-2-induced cell contraction in Wistar rat VSMC assessed as changes in planar cell surface area after 30 mins by planimetric technique; format: functional
Summary of the method: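 VSMC from thoracic aortas of Wistar rats, collagenase-digested, grown in DMEM/Ham's F-12 with 10% foetal calf serum at 37 °C, 5% CO2, used at passages 3–5. Cells in Tris-glucose buffer pH 7.45 with angiotensin II plus compound, […], for 30 min. Photographed at 0 and 30 min, planar surface area by planimetry. 4–8 cells per experiment, mean of 5 experiments gives percent inhibition of contraction.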

[3] = tested on: Rattus norvegicus; assay: Antihypertensive activity in Wistar rat assessed as decrease of L-NAME-induced systolic arterial pressure at 20 mg/kg, po administered with drinking water qd for 3 days by sphygmomanometer; format: functional, Artery; details: dose 30 mg/kg, in the assay text read “30 mg/kg” for “20 mg/kg”
Summary of the method: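 Two-month-old male Wistar rats received L-NAME in drinking water (20 mg/kg/day). After one week, losartan (20 mg/kg/day) or hybrids (30 mg/kg/day) were given daily in drinking water for three days. At least six animals per group. Arterial pressure measured in conscious rats by tail-cuff sphygmomanometer.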

`O=C(O)c1ccc(O)c(O)c1` showed a Ratio [1] of 0.153.

`CCCCc1nc(Cl)c(C(=O)O)n1Cc1ccc(-c2ccccc2-c2nn[nH]n2)cc1` gave a Ratio [1] of 0.03.

For `CC[C@H](C)[C@H](NC(=O)[C@H](Cc1ccc(O)cc1)NC(=O)[C@@H](NC(=O)[C@H](CCCNC(=N)N)NC(=O)[C@@H](N)CC(=O)O)C(C)C)C(=O)N[C@@H](Cc1cnc[nH]1)C(=O)N1CCC[C@H]1C(=O)N[C@@H](Cc1ccccc1)C(=O)O` [ANGIOTENSIN II], the “inhibition (INH)” value [2] was 82%.

With `CCCCc1nc(Cl)c(COC(=O)CCc2ccc(O)c(O)c2)n1Cc1ccc(-c2ccccc2-c2nnn[nH]2)cc1` the Ratio [1] was 0.31, the “inhibition (INH)” value [2] was 94% and the Activity [3] was 29 mmHg.

`O=C(O)/C=C/c1ccc(O)c(O)c1` gave a Ratio [1] of 0.2.

With `O=C(O)CCc1ccc(O)c(O)c1` [DIHYDROCAFFEIC ACID] the Ratio [1] was 0.36 and the “inhibition (INH)” value [2] was 85%.

In the case of `CCCCc1nc(Cl)c(CNC(=O)CCc2ccc(O)c(O)c2)n1Cc1ccc(-c2ccccc2-c2nn[nH]n2)cc1`, the Ratio [1] is reported as 0.27, the “inhibition (INH)” value [2] is reported as 90% and the Activity [3] is reported as 13 mmHg.

With `CCCCc1nc(Cl)c(CNCCCc2ccc(O)c(O)c2)n1Cc1ccc(-c2ccccc2-c2nn[nH]n2)cc1` the Ratio [1] was 0.13 and the “inhibition (INH)” value [2] was 92%.

Molecule `CC(C)(C)c1cc(C(=O)O)cc(C(C)(C)C)c1O` has a Ratio [1] of 0.181.

In the case of `CCCCc1nc(C(=O)OCCCc2ccc(O)c(O)c2)c(Cl)n1Cc1ccc(-c2ccccc2-c2nn[nH]n2)cc1`, the Ratio [1] is reported as 0.24, the “inhibition (INH)” value [2] is reported as 95% and the Activity [3] is reported as 14 mmHg.

In the case of `CCCCc1nc(Cl)c(CO)n1Cc1ccc(-c2ccccc2-c2nnn[nH]2)cc1` [LOSARTAN], the Ratio [1] is reported as 0.03, the “inhibition (INH)” value [2] is reported as 93% and the Activity [3] is reported as 13 mmHg.

In the case of `CCCCc1nc(Cl)c(C(=O)OCCCc2ccc(O)c(O)c2)n1Cc1ccc(-c2ccccc2-c2nn[nH]n2)cc1`, the Ratio [1] is reported as 0.1, the “inhibition (INH)” value [2] is reported as 88% and the Activity [3] is reported as 9 mmHg.

`CC(C)(C)c1cc(CC(=O)O)cc(C(C)(C)C)c1O` showed a Ratio [1] of 1.06.

Molecule `COc1cc(C(=O)O)cc(OC)c1O` has a Ratio [1] of 1.07.

With `CCCCc1nc(Cl)c(C(=O)NCCCc2ccc(O)c(O)c2)n1Cc1ccc(-c2ccccc2-c2nn[nH]n2)cc1` the Ratio [1] was 0.17, the “inhibition (INH)” value [2] was 93% and the Activity [3] was 1 mmHg.

For `COc1cc(C(=O)O)ccc1O`, the Ratio [1] was 0.202.
